Assay outcomes from PubChem BioAssay.
Shown are actives, neighbours in structure and some others; about 1.9% of the full set was active somewhere.
rRNA inh HTS – inhibits bacterial ribosomal RNA function over humanized ribosomes; E. coli WT GFP vs humanized-ribosome RFP mutants, fluorescence, 24 h; stronger effect = lower value; DMSO median 0, no signal -100; GFP signal change (wild-type ribosome), % (concentration not given with the values); actives 1.6% (n = 350,000); AID 720706;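 active means significant combined selectivity score with lowered wild-type GFP, culture density cut under 30%, mutant RFP and density less affected; inactive means any of these conditions unmet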
Cneo AK release – Cryptococcus neoformans lysis via adenylate kinase release; lysis activity, % at 15 µM; actives 0.2% (n = 360,000); C. neoformans lysis, adenylate kinase release luminescence, 4 h; normalised: neutral wells 0, clomiphene wells 100;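 active means mean lysis activity across replicates of at least 80%, whatever share of replicates individually reach that level; inactive means mean lysis activity below 80%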
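Test system: log-phase Cryptococcus neoformans yeast cells. Input: 5 × 10^6 yeast cells/mL. Medium: fresh YPD growth medium. Doses: single dose. Incubation: static 4 h at 37 °C with compound, 1 h detection. Measured by: luminescent adenylate kinase detection reagent. Read-out: signal increase indicating cell lysis. Benchmarks: Clomiphene.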
PglD inh – blocks C. jejuni PglD acetyltransferase activity; purified PglD enzyme, DTNB colorimetric CoA detection; AID 602405; actives 0.098% (n = 360,000); inhibition, % at 12.5 µM; in the data active means inhibition above about 16%, passing the limit was not always enough
RAD54 inh – RAD54 (human) branch migration inhibition; AID 602329; inhibition, % at 10.4 µM; RAD54 Holliday junction branch migration, FAM/BHQ fluorescence; actives 0.14% (n = 360,000);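 active means mean normalized replicate activity at least 40 and at least half of replicates scoring 40 or more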;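 further: 0% = median of neutral control wells and 100% = median of positive control wells; inhibitors cause a drop in the FAM fluorescence signal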
Target sequence (Q92698 whole entry, looked up): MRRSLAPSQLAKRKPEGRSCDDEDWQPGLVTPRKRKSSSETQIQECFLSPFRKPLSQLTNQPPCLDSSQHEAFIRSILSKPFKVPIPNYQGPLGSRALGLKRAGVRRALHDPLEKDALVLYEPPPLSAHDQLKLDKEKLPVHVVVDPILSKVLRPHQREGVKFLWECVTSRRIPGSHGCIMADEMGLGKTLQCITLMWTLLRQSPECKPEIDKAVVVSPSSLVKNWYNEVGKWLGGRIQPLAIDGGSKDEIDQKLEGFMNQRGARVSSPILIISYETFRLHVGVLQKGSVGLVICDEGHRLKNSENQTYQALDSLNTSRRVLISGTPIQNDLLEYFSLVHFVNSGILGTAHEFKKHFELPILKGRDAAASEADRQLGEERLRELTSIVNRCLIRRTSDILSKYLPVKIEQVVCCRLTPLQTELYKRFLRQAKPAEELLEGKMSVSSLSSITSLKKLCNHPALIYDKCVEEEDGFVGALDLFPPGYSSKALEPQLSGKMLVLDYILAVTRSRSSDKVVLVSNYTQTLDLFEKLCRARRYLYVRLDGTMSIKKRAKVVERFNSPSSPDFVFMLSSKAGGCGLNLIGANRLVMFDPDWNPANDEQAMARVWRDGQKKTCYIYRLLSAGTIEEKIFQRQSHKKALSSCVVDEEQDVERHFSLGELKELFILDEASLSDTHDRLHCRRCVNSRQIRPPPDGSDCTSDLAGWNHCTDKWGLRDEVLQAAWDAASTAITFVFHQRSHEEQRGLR
RAD52 inh – blocks human RAD52 DNA annealing; P43351; recombinant RAD52 DNA annealing, FRET fluorescence; inhibition, % at 18.7 µM; actives 0.46% (n = 360,000); AID 651710;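 active means every replicate showing at least 50% inhibition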
An asterisk follows results filed as active; x = no result given; ! = not active in a repeat.

SMILES	rRNA inh HTS	Cneo AK release	PglD inh	RAD54 inh	RAD52 inh
COc1ccc2nc(NC(=O)Nc3cccc4ccccc34)sc2c1	-23*	x	x	x	-40
CCN(CC(=O)NCc1ccc(F)cc1)CC(=O)Nc1ccccc1-c1ccccc1	-33*	1	4	3	-19
CCN(CC)CCn1c(SCC(=O)Nc2cccc(OC)c2)nc2c(sc3ccccc32)c1=O	-21*	x	x	x	-24
C[C@H]1CCCCO[C@@H](CN(C)CC2CCCCC2)[C@@H](C)CN([C@@H](C)CO)C(=O)c2cc(NC(=O)Nc3ccc4c(c3)OCO4)ccc2O1	-13	3	-1	-2	14
C[C@@H]1CCCCO[C@@H](CN(C)C(=O)c2ccccc2)[C@H](C)CN([C@@H](C)CO)C(=O)c2cc(NC(=O)c3ccccc3)ccc2O1	-21*	-1	1	7	5
COCC(=O)Nc1ccc2c(c1)C(=O)N(C)C[C@H](OC)[C@H](C)CN(C(=O)NC(C)C)[C@H](C)CO2	-1	-7	1	-3	-1
CC=Cc1ccc2n(c1=O)C[C@H]1[C@H](CO)[C@@H](C(=O)NC3CCCC3)N(CCC)[C@@H]21 (mixture of isomers)	1	x	x	x	92*
COc1ccc(NC(=O)Cn2nnc(-c3ccccc3N)n2)cc1OC	-10	-1	-4	11	-12
Cc1ccc(N/C=C(\[N+](=O)[O-])S(=O)(=O)c2ccccc2)cc1	-22*	x	x	x	-8
CCCN1C[C@H](C)[C@@H](OC)CN(C)C(=O)c2ccc(NC(=O)c3ccc(F)cc3)cc2OC[C@H]1C	-2	0	8	-4	x
Cc1ccc(C#N)c(SCc2ccccc2F)n1	-25*	-3	-4	9	-10
CCOc1ccc(OCc2cccc(C(=O)O)c2)cc1	-24*	-2	3	-2	-8
O=C(c1cc(-c2ccccc2)nc2ccccc12)N1CCCC1	-1	1	7	0	0
COC(CNC(=O)c1ccc2nc(-c3cccs3)c(-c3cccs3)nc2c1)OC	-22*	0	-9	-16	-18
C[C@H](NC(=O)C[C@@H]1C[C@@H]2c3cc(NS(C)(=O)=O)ccc3O[C@@H]2[C@H](CO)O1)c1ccccc1	2	4	0	3	4
Cc1ccc(S(=O)(=O)Nc2ccc3c(c2)C(=O)N([C@@H](C)CO)C[C@H](C)[C@H](CN(C)S(=O)(=O)c2ccc(Cl)cc2)OCCCC[C@@H](C)O3)cc1	1	103*	5	-8	x
Cc1cc(O)c(-c2cc(C(=O)NCCc3ccc(S(N)(=O)=O)cc3)[nH]n2)cc1C	-35*	-2	-4	-11	-14
C[C@@H]1CCCCO[C@@H](CN(C)S(=O)(=O)c2cccs2)[C@H](C)CN([C@@H](C)CO)C(=O)c2cc(NS(=O)(=O)c3cn(C)cn3)ccc2O1	-1	2	-1	2	84*
COc1ccc(-n2c(CCC(=O)O)ccc2-c2ccccc2)cc1	-25*	1	-3	2	-11
COc1ccc(N/C(=N/c2nc(C)cc(C)n2)NC(=O)c2ccccc2)cc1	-20*	x	x	x	-13
O=C(COc1cccc2c1CCN(Cc1ccc(Br)cc1)C2=O)NCc1ccco1	x	x	x	x	-10
C[C@@H]1CCCCO[C@H](CN(C)S(=O)(=O)c2ccc(Cl)cc2)[C@H](C)CN([C@H](C)CO)C(=O)c2cc(NC(=O)Cc3ccccc3)ccc2O1	2	-2	3	6	33
COC(=O)CN1C(=S)N(c2ccc(Cl)cc2)C(=O)C1CC(=O)Nc1ccc(F)cc1 (configuration not stated)	-25*	x	x	x	11
Cn1nc(C(C)(C)C)cc1NC(=O)Nc1cc(Cl)cc(Cl)c1	-20*	1	-5	-2	-11
COCC(=O)N1CC2(C1)[C@H](c1ccc(-c3ccc(F)cc3)cc1)[C@H](CO)N2C(C)=O	-2	x	x	x	-14
SMILES	rRNA inh HTS	Cneo AK release	PglD inh	RAD54 inh	RAD52 inh
O=C(Nc1ccccc1)N1CCCCN2[C@H](CO)[C@H](c3ccc(-c4ccccc4F)cc3)[C@H]2C1	-18	7	-2	3	50*
O=C(O)[C@H](Cc1ccccc1)N1C(=O)c2c(Cl)c(Cl)c(Cl)c(Cl)c2C1=O	-39*	-1	1	6	-19
CC1c2[nH]c3ccccc3c2CCN1S(C)(=O)=O (configuration not stated)	x	4	15	3	x
COc1ccc2c3c([nH]c2c1)[C@H](CO)N(C(=O)C1CCCCC1)CC31CN(Cc2nccs2)C1	-5	x	x	x	x
COC(=O)c1ccc2nc(-c3ccc(C)cc3)c(Cc3ccc(C)cc3)n2c1	-2	x	x	x	-29
COc1cc2c(C#N)c(N3CCCC3)nc(N)c2c(N)n1	7	-4	6	-4	2
CC(C)NC(=O)Nc1ccc2c(c1)CC(=O)N([C@@H](C)CO)C[C@@H](C)[C@H](CN(C)Cc1ccc(-c3ccccc3)cc1)O2	-5	0	2	-6	12
Cc1ccc(S(=O)(=O)NCCSc2nnnn2C)cc1	2	0	4	-2	0
CC/C(O)=C1\C(=O)CCCC1=NCCc1c(C)[nH]c2ccc(C)cc12	1	0	-3	-7	-8
CO[C@@H]1CN(C)C(=O)c2cc(NC(C)=O)ccc2OC[C@H](C)N(C(=O)C2CCCCC2)C[C@H]1C	1	x	x	x	x
COc1cccc(CN2C[C@@H]3N[C@H](C2)C3c2ccc(-c3ccc(C#N)cc3)cc2)c1 (some centres not stated)	-56	x	x	x	71*!
CCC(=O)N1CCC2(CC1)CN(C(=O)Nc1ccc(F)cc1)[C@@H](CO)c1c2c2ccc(OC)cc2n1C	-2	x	x	x	0
C/C(=N\NC(=O)c1cc(-c2ccc(C)s2)[nH]n1)c1ccncc1	-15*	-1	-1	7	-5
CN(C)CC#Cc1ccc([C@@H]2[C@H]3CN(CC4CC4)CCCCN3[C@H]2CO)cc1	13	1	2	-9	74*
COc1ccc(NCC(=O)N/N=C/c2c(C)nn(Cc3ccccc3)c2Cl)cc1	-14*	-2	4	-4	6
NS(=O)(=O)c1ccc(NC(=O)N2c3ccccc3Sc3ccccc32)cc1	-45*	x	x	x	-12
COc1ccc(C(CCN2CCN(c3ccccc3)CC2)c2c(O)cc(OC)cc2OC)cc1 (configuration not stated)	x	8	1	-10	x
C[C@@H]1CN([C@H](C)CO)C(=O)Cc2cc(NS(C)(=O)=O)ccc2O[C@H]1CN(C)C(=O)Nc1cccc2ccccc12	5	-3	6	-1	-2
Cc1ccc(C(=O)CSc2nnnn2Cc2ccccc2)cc1C	-28*	x	x	x	-12
COc1cccc(C(=O)Nc2nnc(S(=O)(=O)N3CCCC3)s2)c1	1	0	-7	-1	0
C[C@@H]1CN([C@@H](C)CO)C(=O)c2cc(NC(=O)Nc3cccc4ccccc34)ccc2O[C@@H](C)CCCCO[C@@H]1CN(C)S(=O)(=O)c1cn(C)cn1	-4	-4	0	5	-16
CCC(=O)Nc1ccc2c(c1)OC[C@H](C)N(C(=O)Cc1ccccn1)C[C@H](C)[C@H](OC)CN(C)C2=O	2	-1	1	3	-6
COc1ccc(Cl)c2sc(N3CCN(C(=O)c4ccco4)CC3)nc12	-6	x	x	x	2
CCOc1ccccc1N1CCN(C(=O)NCc2ccc(F)cc2)CC1	0	4	-5	-13	3
COc1ccc(CN(C)C[C@@H]2Oc3ccc(NC(=O)Nc4ccc5c(c4)OCO5)cc3C(=O)N([C@@H](C)CO)C[C@H]2C)cc1	-1	56	-1	61*	15
CCC(=O)Nc1ccc2c(c1)C(=O)N(C)[C@H]1CC[C@@H](CC(=O)NCc3ccccc3Cl)O[C@@H]1CO2	-1	40	-7	0	2
O=S(=O)(c1ccccc1)N1C[C@@H]2N[C@H](C1)C2c1ccc(/C=C/c2ccccc2)cc1 (some centres not stated)	-57	x	x	x	87*!
